In ChEMBL document CHEMBL1149086, “Antimalarial and antitumor evaluation of novel C-10 non-acetal dimers of 10beta-(2-hydroxyethyl)deoxoartemisinin” (J Med Chem, 2004):

Tests used:
CCRF-CEM [1] = experiment: Concentration required to achieve total growth inhibition against leukemia CCRF-CEM cell line; type: functional; settings: Homo sapiens
COLO 205 [2] = experiment: inhibition against colon COLO 205 cancer cell line; type: functional; settings: Homo sapiens
CCRF-CEM [3] = experiment: inhibition against leukemia CCRF-CEM cell line; type: functional; settings: Homo sapiens
COLO 205 [4] = experiment: Concentration of the drug required to achieve 50% cytotoxicity against colon COLO 205 cancer cell line; type: functional; settings: Homo sapiens, read-out: LC50 (the source's name)
COLO 205 [5] = experiment: Concentration required to achieve total growth inhibition against colon COLO 205 cancer cell line; type: functional; settings: Homo sapiens
HCT-15 [6] = experiment: Concentration required to achieve total growth inhibition against colon HCT-15 cancer cell line; type: functional; settings: Homo sapiens
HCT-15 [7] = experiment: Concentration of the drug required to achieve 50% cytotoxicity against colon HCT-15 cancer cell line; type: functional; settings: Homo sapiens, read-out: LC50 (the source's name)
HCT-116 [8] = experiment: Concentration required to achieve total growth inhibition against colon HCT116 cancer cell line; type: functional; settings: Homo sapiens
HCT-15 [9] = experiment: inhibition against colon HCT-15 cancer cell line; type: functional; settings: Homo sapiens
HL-60 [10] = experiment: inhibition against leukemia HL-60(TB) cell line; type: functional; settings: Homo sapiens
HL-60 [11] = experiment: Concentration of the drug required to achieve 50% cytotoxicity against leukemia HL-60(TB) cell line; type: functional; settings: Homo sapiens, read-out: LC50 (the source's name)
HL-60 [12] = experiment: Concentration required to achieve total growth inhibition against leukemia HL-60(TB) cell line; type: functional; settings: Homo sapiens
HCT-116 [13] = experiment: Concentration of the drug required to achieve 50% cytotoxicity against colon HCT116 cancer cell line; type: functional; settings: Homo sapiens, read-out: LC50 (the source's name)
HCC 2998 [14] = experiment: Concentration required to achieve total growth inhibition against colon HCC2998 cancer cell line; type: functional; settings: Homo sapiens
HCC 2998 [15] = experiment: inhibition against colon HCC2998 cancer cell line; type: functional; settings: Homo sapiens
HCC 2998 [16] = experiment: Concentration of the drug required to achieve 50% cytotoxicity against colon HCC2998 cancer cell line; type: functional; settings: Homo sapiens, read-out: LC50 (the source's name)
HT-29 [17] = experiment: Concentration of the drug required to achieve 50% cytotoxicity against colon HT-29 cancer cell line; type: functional; settings: Homo sapiens, read-out: LC50 (the source's name)
HT-29 [18] = experiment: inhibition against colon HT-29 cancer cell line; type: functional; settings: Homo sapiens
HT-29 [19] = experiment: Concentration required to achieve total growth inhibition against colon HT-29 cancer cell line; type: functional; settings: Homo sapiens
K562 [20] = experiment: Concentration of the drug required to achieve 50% cytotoxicity against leukemia K-562 cell line; type: functional; settings: Homo sapiens, read-out: LC50 (the source's name)
Jurkat [21] = experiment: Tested for apoptosis in jurkat cells at a concentration of 0 uM of the compound; type: functional, Homo sapiens
Outline: (§1)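 Jurkat cells (1 × 10⁶ cells mL⁻¹; >98% viable, <2% background apoptosis) incubated 24 h at 37 °C with compound (0–100 μM range, in DMSO). Nuclei stained with propidium iodide (50 μM) in HBSS with 0.1% Triton-X for 10 min at 37 °C. Apoptotic nuclei measured by flow cytometry. Mean ± SD of triplicate incubations in one experiment; Kruskal–Wallis test against DMSO control.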

Jurkat [22] = experiment: Tested for apoptosis in jurkat cells at a concentration of 0.1 uM of the compound; type: functional, Homo sapiens; outline: as §1
Jurkat [23] = experiment: Tested for apoptosis in jurkat cells at a concentration of 0.3 uM of the compound; type: functional, Homo sapiens
Outline: (§2)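 Jurkat cells (>98% viable, <2% background apoptosis) at 1 × 10⁶ cells/mL were exposed to 0–100 μM drug (DMSO) for 24 h at 37 °C in 5% CO₂. Nuclei were stained with 50 μM propidium iodide and 0.1% Triton-X in HBSS for 10 min at 37 °C, then scored as apoptotic by flow cytometry. Triplicate incubations in one experiment, mean ± SD; Kruskal–Wallis test versus DMSO control.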

Jurkat [24] = experiment: Tested for apoptosis in jurkat cells at a concentration of 1 uM of the compound; type: functional, Homo sapiens; outline: as §2
Jurkat [25] = experiment: Tested for apoptosis in jurkat cells at a concentration of 10 uM of the compound; type: functional, Homo sapiens; outline: as §2
Jurkat [26] = experiment: Tested for apoptosis in jurkat cells at a concentration of 100 uM of the compound; type: functional, Homo sapiens; outline: as §2
Jurkat [27] = experiment: Tested for apoptosis in jurkat cells at a concentration of 3 uM of the compound; type: functional, Homo sapiens; outline: as §2
Jurkat [28] = experiment: Tested for apoptosis in jurkat cells at a concentration of 30 uM of the compound; type: functional, Homo sapiens; outline: as §2
Jurkat [29] = experiment: Inhibitory concentration against jurkat cells; type: functional, cell-based; settings: Homo sapiens
Outline: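 HL60 (2.5 × 10⁴/well) or Jurkat (1 × 10⁵/well) in RPMI-1640 with 10% FBS and 1% L-glutamine, 5% CO2, 37 °C. Exposed to 10⁻¹⁰–10⁻⁴ M for 72 h, final DMSO below 0.5% v/v. [3H]-thymidine (0.5 μCi) added for the final 24 h. Incorporation counted by β-scintillation.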

KM12 [30] = experiment: Concentration required to achieve total growth inhibition against colon KM12 cancer cell line; type: functional; settings: Homo sapiens
K562 [31] = experiment: Concentration required to achieve total growth inhibition against leukemia K-562 cell line; type: functional; settings: Homo sapiens
KM12 [32] = experiment: inhibition against colon KM12 cancer cell line; type: functional; settings: Homo sapiens
KM12 [33] = experiment: Concentration of the drug required to achieve 50% cytotoxicity against colon KM12 cancer cell line; type: functional; settings: Homo sapiens, read-out: LC50 (the source's name)
MOLT-4 = experiment: inhibition against leukemia MOLT-4 cell line; type: functional; settings: Homo sapiens
LOX IMVI [34] = experiment: inhibition against melanoma LOX IMVI cell line; type: functional; settings: Homo sapiens
LOX IMVI [35] = experiment: Concentration of the drug required to achieve 50% cytotoxicity against melanoma LOX IMVI cell line; type: cell-based; settings: human

Compound: C[C@H]1[C@@H](CCOP(=O)(OCC[C@H]2O[C@@H]3OC4(C)CC[C@H]5[C@H](C)CC[C@@H]([C@H]2C)[C@@]35OO4)Oc2ccccc2)O[C@@H]2OC3(C)CC[C@H]4[C@H](C)CC[C@@H]1[C@@]24OO3 (single isomer, unassigned)
- TGI (CCRF-CEM [1]): 56 µM
- GI50 (COLO 205 [2]): < 0.01 µM
- GI50 (CCRF-CEM [3]): 0.0259 µM
- CC50 (COLO 205 [4]): > 100 µM
- TGI (COLO 205 [5]): 0.17 µM
- TGI (HCT-15 [6]): > 100 µM
- CC50 (HCT-15 [7]): > 100 µM
- TGI (HCT-116 [8]): > 100 µM
- GI50 (HCT-15 [9]): < 0.01 µM
- GI50 (HL-60 [10]): 0.0115 µM
- CC50 (HL-60 [11]): > 100 µM
- TGI (HL-60 [12]): 2.23 µM
- CC50 (HCT-116 [13]): > 100 µM
- TGI (HCC 2998 [14]): 2.85 µM
- GI50 (HCC 2998 [15]): 0.0648 µM
- CC50 (HCC 2998 [16]): > 100 µM
- CC50 (HT-29 [17]): > 100 µM
- GI50 (HT-29 [18]): < 0.01 µM
- TGI (HT-29 [19]): 23.2 µM
- CC50 (K562 [20]): > 100 µM
- Activity (Jurkat [21]): 7.5%
- Activity (Jurkat [22]): 8.7%
- Activity (Jurkat [23]): 7.3%
- Activity (Jurkat [24]): 8.9%
- Activity (Jurkat [25]): 11.2%
- Activity (Jurkat [26]): 20.1%
- Activity (Jurkat [27]): 8.7%
- Activity (Jurkat [28]): 17.3%
- IC50 (Jurkat [29]): 13.2 µM
- TGI (KM12 [30]): 17.9 µM
- TGI (K562 [31]): 100 µM
- GI50 (KM12 [32]): < 0.01 µM
- CC50 (KM12 [33]): > 100 µM
- GI50 (MOLT-4): < 0.01 µM
- GI50 (LOX IMVI [34]): 0.0191 µM
- LC50 (LOX IMVI [35]): > 100 µM
